Paper PMC6917914 (Nature chemical biology, 2019)
Entries after “also recorded” stand apart in the source; their conditions may differ.

How the values were obtained:
RBM39RRM2-biotin = target: T1, RBM39RRM2-biotin (Homo sapiens, UniProt Q14498); test: TR-FRET titration of BodipyFL-E7820 probe to RBM39RRM2-biotin; type: binding; settings: probe titrated to RBM39RRM2-biotin
T1 sequence (Q14498 245-332): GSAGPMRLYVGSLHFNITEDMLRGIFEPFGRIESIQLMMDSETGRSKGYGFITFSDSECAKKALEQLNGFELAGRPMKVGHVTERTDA
Summary of the method: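 RBM39RRM2 was Avi-tagged and biotinylated in vitro with BirA, then gel-filtered. It was mixed with 2 nM terbium-streptavidin in Tris pH 8.0/NaCl/Pluronic F-68/BSA buffer. Increasing BodipyFL-E7820 probe was added at 2% DMSO, 15 min room temperature. The 520/490 nm ratio without protein was subtracted, and KD came from a one-site specific-binding fit. Three independent replicates.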

DCAF15 = DCAF15 (Homo sapiens, UniProt Q66K64); test: TR-FRET competition assay: displacement of BodipyFL-E7820 from DCAF15; type: binding; settings: for DCAF15 binding, in words: relative to E7820

| Compound | compound binding to RBM39 (RBM39RRM2-biotin) | DCAF15 binding, in words (DCAF15) | Ki (DCAF15) [µM] |
| --- | --- | --- | --- |
| Cc1cc(C)n2c1C=C1C=CC(CCC(=O)NCCCCCCOc3ccc(S(=O)(=O)Nc4ccc(C)c5c(C#N)c[nH]c45)cc3C#N)=[N+]1[B-]2(F)F [BodipyFL-E7820, N-(6-(2-cyano-4-(N-(3-cyano-4-methyl-1H-indol-7-yl)sulfamoyl)phenoxy)hexyl)-3-(5,5-difluoro-7,9-dimethyl-5H-5λ^4,6λ^4-dipyrrolo[1,2-c:2',1'-f][1,3,2]diazaborinin-3-yl)propanamide] | only observed for DDB1ΔB-DCAF15biotin | – | – |
| N#Cc1cccc(S(=O)(=O)Nc2cccc3c(C#N)c[nH]c23)c1 [desmethyl-E7820] | – | significant loss of DCAF15 binding | – |
| NS(=O)(=O)c1ccc(S(=O)(=O)Nc2cccc3c(Cl)c[nH]c23)cc1 [indisulam] | – | significant loss of DCAF15 binding; also recorded: significant loss in affinity for DCAF15 | > 50 |
